The values that follow come from publication PMC2865030 (Biochemical Journal, 2008).

Ends that are not written are not given here.

Series [1] has as its target T1, Tah1 (Saccharomyces cerevisiae, UniProt P25638).
T1 sequence (P25638 1-111): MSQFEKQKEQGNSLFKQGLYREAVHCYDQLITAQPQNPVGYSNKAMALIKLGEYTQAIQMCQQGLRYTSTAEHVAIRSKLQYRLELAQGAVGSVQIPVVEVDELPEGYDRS
Briefly: ITC of peptides injected into Tah1. Type of series: binding, S. cerevisiae.

For another series, the target named is yeast Hsp90 M705V. The series can be described thus: ITC of TPR-domain proteins with yeast Hsp90 M705V. The settings on record: 300 μM Tah1 injected into 30 μM yeast Hsp90 M705V, 4 °C, pH 8.0. In kind it is binding. In short, it runs like this:
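ITC: mouse CHIP or yeast Tah1 (His tags cleaved) at 300 µM was titrated as 9–11 injections of 27 µl into 30 µM yeast Hsp90 M705V. Runs were at 30 °C for CHIP and 4 °C for Tah1, in 20 mM Tris/HCl pH 8.0, 1 mM EDTA, 5 mM NaCl. Data were corrected for separately measured heat of dilution and fitted by nonlinear least squares for stoichiometry, binding constant and enthalpy.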

Series [2] has as its target T1, Tah1. Briefly: Sedimentation equilibrium analytical ultracentrifugation of Tah1. Type of series: physicochemical, S. cerevisiae. Particulars: for Kd: 20 °C, pH 7.5. A digest of the protocol:
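Tag-cleaved Tah1 was dialysed into 20 mM Tris/HCl pH 7.5, 1 mM EDTA, 5 mM NaCl. Sedimentation equilibrium was run at 20 °C, loading 7.0 and 0.5 mg·ml−1 (547 and 39 µM), with a 12 mm path. Initial scans at 726 g checked for aggregates, followed by 39030 g, scanning hourly until unchanged (24 h). Data were fitted by INVEQ, Mfit and NONLIN, and Ka was reciprocated to Kd. Reversible versus irreversible dimer was judged by comparing the two loadings.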

Usually Kd stands for the constant that tells how readily two partners part at equilibrium.

On Tah1 [1], AEGPTAEEVD gave a Kd of 14.8 ± 0.7 µM.
Substance AEGPTMEEVD returned a Kd at Tah1 [1] of 4.2 ± 0.5 µM.
Still for that read-out and setting: as for PADAAMEEVD, the figure is 0.75 ± 0.04 µM; as for PADTEAEEVD, 3.3 ± 0.2 µM; as for PADTEVEEVD, 9.8 ± 0.7 µM.
For the substance “Tah1: TPR-containing protein associated with Hsp90, S. cerevisiae, 111 amino acid residues, Hsp90-interacting co-chaperone”, the Kd at yeast Hsp90 M705V amounted to 13 ± 1.7 µM; with Tah1 [2] (read-out: Kd by INVEQ, Tah1 0.5 mg·ml−1 (39 μM), monomer-dimer) it was 510 µM; with Tah1 [2] (read-out: Kd′ by NONLIN′, Tah1 0.5 mg·ml−1 (39 μM)), 150 µM; with Tah1 [2] (read-out: Kd′ by NONLIN′, Tah1 7.0 mg·ml−1 (547 μM)), 1800 µM. Moreover, in the series with Tah1 [2] (estimated from INVEQ fit, sedimentation equilibrium), the dimeric species present entry was “approx. 19%”.
